The values below come from PubChem BioAssay.

Calls of active or inactive are those of the source.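 The calls were made as follows, unless noted: active = fluorescence slope after compound addition differing from the mean of all tested samples at 99.7% confidence, mostly higher but some lower; inactive = the rest.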

Assay [1] can be described thus: inhibitors of TNFa-induced NFkB p65 translocation, primary screen, imaging, HUVEC, MLSMR starter and 10KST1 sets (AID 438;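 active = inhibition above 20% together with a positive visual image hit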;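 also: compound added about 3h40 before a 20 min TNFalpha stimulation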;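 as to inhibition: signal is the nuclear over cytoplasmic p65 intensity ratio per well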). As to conditions: HUVEC TNFa-induced p65 nuclear translocation; cell count: measured here: nuclei count (cytotoxicity indicator), at 2.08 µM; inhibition: at 2 µM, stronger effect = higher value, 0% TNFa-plus-vehicle, 100% no-TNFa wells.
A short description of assay [2]: inhibitors of mutant huntingtin aggregation, primary screen, imaging, exon1htt(103Q)mCFP cells, high-content imaging (AID 483;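 active = visual image review flags a hit and inhibition of aggregation exceeds 20%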;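 also: compound exposure lasted 3 days before fixation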;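 as to nuclei count: percent of the per-plate median nuclei count of sample wells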). As to conditions: exon1htt(103Q)mCFP cell line, aggregate imaging, at 2 µM; inhibition of aggregation: stronger effect = higher value; nuclei count: measured here: cell count, toxicity.
Assay [3] in a line: inhibitors of E-selectin induction by TNFa, primary screen, imaging, HUVEC, immunofluorescence, MLSMR starter and 10KST1 sets (AID 487;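 active = visually confirmed hit in the image check and inhibition above 20%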;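 as to inhibition: signal is fraction of cell area covered by stained E-selectin grains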;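 as to nuclei count: 100% = median nuclei count of all wells on the same plate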). The conditions noted are these: HUVEC TNFalpha-induced E-selectin immunofluorescence imaging, at 2 µM; inhibition: stronger effect = higher value; nuclei count: measured here: cell number, toxicity.
For assay [4], the target named is Voltage-gated potassium channel subunit beta-2 (Rattus norvegicus) (UniProt P62483). The assay is described as follows: KvBeta enzyme negative modulators, primary screen, biochemical, NADPH fluorescence (AID 622;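 active = fluorescence slope higher than the sample average by over 3 SD, cut at about -0.22 in these data, passing the limit was not always enough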;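 also: slope of raw intensity against log time taken from 70 to 1610 s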). The conditions noted are these: recombinant KvBeta, 4-cyanobenzaldehyde reduction, at 10 µM, stronger effect = higher value.
The target is the same in assay [5]. Kind of assay: KvBeta positive modulators, primary screen, biochemical, NADPH fluorescence (AID 623;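 active = NADPH fluorescence slope more negative than the mean of all samples by about 3 SD, 99.7% confidence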;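 also: fluorescence intensity change per second fitted from 20 to 320 s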). The conditions noted are these: Recombinant KvBeta, NADPH fluorescence decrease slope, 10 min; at 10 µM; stronger effect = lower value.
In assay [6] the target is Muscarinic acetylcholine receptor M4 (Homo sapiens) (UniProt P08173). Kind of assay: compounds altering M4/GIRK thallium flux, either direction, primary screen, M4 allosteric agonist project, cell-based, HEK293 M4/GIRK, BTC-AM (AID 625).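 Also: thallium influx through GIRK channels coupled to M4 in HEK293 cells with BTC-AM dye.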 As to conditions: at 10 µM, actives lie on both sides. In outline: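 Material: HEK293 cells with M4 receptor and GIRK channels; Times: cells overnight at 37 °C, BTC-AM loading 1 h, reads 2 min total; Technique: kinetic BTC-AM fluorescence sampled at 1 Hz, 10 s pre-addition baseline; Read-out basis: slope over 15–24 s of trace normalized to starting intensity; Controls: carbachol positive, DMSO negative.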

Assay [7] in a line: inhibitors of Sendai virus-induced IRF3 signaling, primary screen, TLR/RLR signaling modifier project, cell-based, Sendai virus stimulus, luciferase, 10K MLSCN set (AID 602276;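 active = inhibition at or above 50% at 10 µM; inactive = inhibition below 50%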;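 also: firefly luciferase from ISG56 promoter only with Renilla not read in this screen; 0% = Sendai virus plus DMSO and 100% = medium plus DMSO without virus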). The conditions noted are these: HEK293 RL24 IRF3 luciferase reporter, at 10 µM, stronger effect = higher value.
Assay [8] is described as follows: inhibitors of poly I:C-induced TLR3 signaling, primary screen, cell-based, poly I:C stimulus, luciferase, 10K MLSCN set (AID 602277;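 active = inhibition of the reporter signal at or above 50%; inactive = inhibition below 50%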). The conditions noted are these: HEK293-TLR3 RL24 IRF3 luciferase reporter, at 10 µM, stronger effect = higher value. (A reporter such as luciferase makes a cellular process visible.)

Chain of Muscarinic acetylcholine receptor M4 (Homo sapiens) (P08173 whole entry, looked up): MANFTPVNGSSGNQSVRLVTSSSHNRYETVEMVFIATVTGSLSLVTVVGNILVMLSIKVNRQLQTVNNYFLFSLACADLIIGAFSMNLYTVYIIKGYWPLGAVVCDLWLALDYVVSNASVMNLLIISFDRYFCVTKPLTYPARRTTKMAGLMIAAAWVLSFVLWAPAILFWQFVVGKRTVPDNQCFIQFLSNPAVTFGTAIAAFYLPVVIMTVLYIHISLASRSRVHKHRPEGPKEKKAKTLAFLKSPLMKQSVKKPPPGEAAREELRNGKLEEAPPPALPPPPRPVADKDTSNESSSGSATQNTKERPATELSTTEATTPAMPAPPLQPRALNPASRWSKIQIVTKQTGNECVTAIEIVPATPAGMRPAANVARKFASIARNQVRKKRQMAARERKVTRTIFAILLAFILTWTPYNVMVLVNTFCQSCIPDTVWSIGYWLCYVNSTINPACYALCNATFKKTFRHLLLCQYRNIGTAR
Chain of Voltage-gated potassium channel subunit beta-2 (Rattus norvegicus) (P62483 whole entry, looked up): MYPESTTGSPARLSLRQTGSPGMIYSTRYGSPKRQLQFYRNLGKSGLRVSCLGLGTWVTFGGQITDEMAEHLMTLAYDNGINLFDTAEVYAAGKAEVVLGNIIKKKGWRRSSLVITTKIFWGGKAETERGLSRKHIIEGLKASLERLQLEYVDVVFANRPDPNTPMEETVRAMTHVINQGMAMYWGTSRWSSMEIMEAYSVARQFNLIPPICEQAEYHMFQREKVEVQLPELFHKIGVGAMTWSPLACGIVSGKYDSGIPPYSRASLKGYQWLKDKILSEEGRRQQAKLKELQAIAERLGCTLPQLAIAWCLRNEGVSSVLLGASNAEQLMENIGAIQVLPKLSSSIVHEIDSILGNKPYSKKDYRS

What is called inhibition is the change of the read-out against control, counted positive when it falls. With `CCN(CC)c1ccc(NC(=O)c2cncc(Br)c2)cc1`, the cell count in assay [1] worked out at 218. The inhibition is 0.6% (inactive) in assay [1], -31.6% (inactive) in assay [3], -32.8% (inactive) in assay [7] and -129% (inactive) in assay [8]. Besides, the inhibition of aggregation in assay [2] was 28% (inactive). Besides, the figures for the nuclei count in assay [2] and in assay [3] were 86.8% and 104%, respectively. Also, the fluorescence slope in assay [4] was -0.59 (inactive); in assay [6], 0.00416 (inactive). The NADPH fluorescence slope in assay [5] is -6e-05 (inactive).

As to `Cc1nc2ccccn2c1C(=O)NCCCN1CCOCC1`, in assay [1], the cell count turned out to be 521. For the same molecule, the inhibition in assay [1] is -7.5% (inactive); in assay [3], 11.8% (inactive); in assay [7] it was 4.89% (inactive); in assay [8] it was 12.3% (inactive). The inhibition of aggregation in assay [2] is 3% (inactive). Moreover, the nuclei count in assay [2] and in assay [3] was 102% throughout. The figures for the fluorescence slope in assay [4] and in assay [6] were -0.461 (inactive) and 0.0064 (inactive), respectively. Further, the NADPH fluorescence slope in assay [5] was 0.000108 (inactive).

Turning to `CCn1c(C(=O)OC)cc2c1ccn2-c1ccc(F)cc1`, in assay [1], the cell count is 648. For the same molecule, the inhibition in assay [1] is -2.6% (inactive); in assay [3], -86.1% (inactive); in assay [7] it was -52.7% (inactive); in assay [8] it was -96.4% (inactive). The inhibition of aggregation in assay [2] is 25% (inactive). The figures for the nuclei count in assay [2] and in assay [3] were 99.6% and 105%, respectively. Besides, the fluorescence slope in assay [4] is -0.61 (inactive); in assay [6], 0.00586 (inactive). In addition, the NADPH fluorescence slope in assay [5] was -2e-05 (inactive).

Take `COc1ccc(/C=N/n2c(=O)[nH]c3c([nH]c4ccc(C)cc43)c2=O)cc1CN1CCOCC1`: the cell count in assay [1] worked out at 643. In addition, the inhibition in assay [1] is 2.6% (inactive); in assay [3] it was 4.3% (inactive); in assay [7], -0.771% (inactive); in assay [8], 11.2% (inactive). Besides, the inhibition of aggregation in assay [2] was 16.8% (inactive). Moreover, the nuclei count amounted to 74.3% in assay [2] and 98.4% in assay [3]. For the same molecule, the fluorescence slope in assay [4] is -0.407 (inactive); in assay [6] it was 0.00369 (inactive). Besides, in assay [5], the NADPH fluorescence slope was -0.000488 (inactive).

For the molecule `CC(=O)c1c(C)[nH]c(C(=O)NC2=NCCS2)c1C`, the cell count in assay [1] is 459. Besides, the inhibition was -9.6% (inactive) in assay [1], 23.6% (inactive) in assay [3], -2.52% (inactive) in assay [7] and -11.8% (inactive) in assay [8]. In assay [2], the inhibition of aggregation was 15.8% (inactive). For the same molecule, the results for the nuclei count in assay [2] and in assay [3] were 61.1% and 95.2%, respectively. Besides, the fluorescence slope in assay [4] is -0.571 (inactive); in assay [6], 0.00678 (inactive). The NADPH fluorescence slope in assay [5] was -1.9e-05 (inactive).

As to `CCCOc1ccc(/C(O)=C2/C(=O)C(=O)N(CCCOC)C2c2ccncc2)cc1` (centres undefined), in assay [1], the cell count amounted to 593. Moreover, the inhibition was 5.8% (inactive) in assay [1], 1.9% (inactive) in assay [3], 13.1% (inactive) in assay [7] and 2.66% (inactive) in assay [8]. Besides, the inhibition of aggregation in assay [2] was 4% (inactive). In addition, the nuclei count in assay [2] amounted to 97.6%; in assay [3], 108%. Also, the fluorescence slope in assay [4] was -0.29 (inactive); in assay [6], 0.00606 (inactive). The NADPH fluorescence slope in assay [5] is -6.1e-05 (inactive).

Regarding `COc1oc(-c2ccccc2)nc1C(F)(F)F`, the cell count in assay [1] was found to be 353. For the same molecule, the inhibition was 4.1% (inactive) in assay [1], -15.8% (inactive) in assay [3], 3.7% (inactive) in assay [7] and 12.2% (inactive) in assay [8]. Moreover, the inhibition of aggregation in assay [2] is 0.7% (inactive). For the same molecule, the nuclei count was 106% in assay [2] and 116% in assay [3]. Besides, the fluorescence slope was -0.473 (inactive) in assay [4] and 0.00537 (inactive) in assay [6]. In assay [5], the NADPH fluorescence slope is -3.2e-05 (inactive).

Consider `Cc1ccc(-n2c3c(cc(C(=O)O)c2=O)C(=O)CC(C)(C)C3)cc1`, for which the cell count in assay [1] turned out to be 418. In addition, the inhibition is 2.8% (inactive) in assay [1], 3.1% (inactive) in assay [3], 17% (inactive) in assay [7] and 24.4% (inactive) in assay [8]. The inhibition of aggregation in assay [2] is 6.9% (inactive). For the same molecule, the nuclei count was 109% in assay [2] and 110% in assay [3]. Further, the fluorescence slope in assay [4] is -0.377 (inactive); in assay [6], 0.00507 (inactive). In assay [5], the NADPH fluorescence slope was 4.6e-05 (inactive).

Take `CCCOc1ccc(N2C(=O)CC(NCCCN3CCC(C(N)=O)CC3)C2=O)cc1` (centres undefined): in assay [1], the cell count was determined as 322. Further, the inhibition was -0.7% (inactive) in assay [1], -32% (inactive) in assay [3], 19.4% (inactive) in assay [7] and 19.7% (inactive) in assay [8]. Also, the inhibition of aggregation in assay [2] was 9.6% (inactive). In addition, the nuclei count turned out to be 121% in assay [2] and 110% in assay [3]. Besides, the fluorescence slope in assay [4] is -0.429 (inactive); in assay [6], 0.00445 (inactive). The NADPH fluorescence slope in assay [5] was -4.4e-05 (inactive).

Turning to `O=C1CC(N2CCOCC2)C(=O)N1c1ccc2c(c1)OCO2` (centres undefined), in assay [1], the cell count was determined as 459. The inhibition in assay [1] is 7.5% (inactive); in assay [3] it was -175% (inactive); in assay [7], 4.21% (inactive); in assay [8], 10.1% (inactive). The inhibition of aggregation in assay [2] is -9.9% (inactive). Moreover, the nuclei count in assay [2] was determined as 105%; in assay [3] it was 120%. Further, the fluorescence slope in assay [4] is -0.574 (inactive); in assay [6], 0.00505 (inactive). In assay [5], the NADPH fluorescence slope is -3.1e-05 (inactive).

For `CCC(=O)Nc1cccc(Br)c1`, in assay [1], the cell count amounted to 323. For the same molecule, the inhibition in assay [1] is 2.9% (inactive); in assay [3] it was -38.1% (inactive); in assay [7] it was -18.4% (inactive); in assay [8], -1.97% (inactive). Besides, the inhibition of aggregation in assay [2] is 17.6% (inactive). The nuclei count in assay [2] worked out at 99.7%; in assay [3], 123%. The fluorescence slope in assay [4] is -0.541 (inactive); in assay [6] it was 0.0051 (inactive). For the same molecule, in assay [5], the NADPH fluorescence slope was -6e-05 (inactive).

For `CCOc1ccc(-c2noc(-c3ccncc3)n2)cc1OCC`, the cell count in assay [1] was determined as 807. The inhibition in assay [1] was 1.7% (inactive); in assay [3] it was -21.2% (inactive); in assay [7], 4.12% (inactive); in assay [8], -4.62% (inactive). The inhibition of aggregation in assay [2] is 33.6% (inactive). For the same molecule, the nuclei count is 106% in assay [2] and 117% in assay [3]. For the same molecule, the fluorescence slope in assay [4] is -0.533 (inactive); in assay [6], 0.023 (active). Besides, the NADPH fluorescence slope in assay [5] is 4e-05 (inactive).

As for `CC(=O)C1=C(N2CCCCC2)CCC1=O`, the cell count in assay [1] turned out to be 431. Besides, the inhibition in assay [1] is 2.3% (inactive); in assay [3], -0.5% (inactive); in assay [7], 8.02% (inactive); in assay [8] it was 11.2% (inactive). Moreover, the inhibition of aggregation in assay [2] is -14.9% (inactive). Besides, the nuclei count in assay [2] came out at 100%; in assay [3] it was 109%. Moreover, the figures for the fluorescence slope in assay [4] and in assay [6] were -0.328 (inactive) and 0.00689 (inactive), respectively. Besides, the NADPH fluorescence slope in assay [5] is -1.9e-05 (inactive).

As for `CC(=O)c1cccc(NC(=O)N2C3CCC2CC(O)(c2cccnc2)C3)c1` (centres undefined), the cell count in assay [1] turned out to be 602. Also, the inhibition in assay [1] was 9.7% (inactive); in assay [3], -27.6% (inactive); in assay [7], -7.02% (inactive); in assay [8], 16.5% (inactive). Besides, the inhibition of aggregation in assay [2] is -21.4% (inactive). The nuclei count in assay [2] turned out to be 104%; in assay [3] it was 106%. For the same molecule, the fluorescence slope in assay [4] was -0.259 (inactive); in assay [6], 0.0059 (inactive). Besides, in assay [5], the NADPH fluorescence slope is 3.9e-06 (inactive).
